Series [1] concerns MT4. As to the kind of experiment: Cytotoxicity against human MT4 cells assessed as decrease in cell viability. It is filed as cell-based. In outline: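 MT-4 viability was measured by automated propidium iodide-based cell counting, enumerating total and dead cells in untreated and compound-treated cultures.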
Series [2] relates to MT4. As to the kind of experiment: Cytotoxicity against human MT4 cells assessed as inhibition of cell proliferation. In kind it is cell-based.
For series [3], the system named is Human immunodeficiency virus 2. As to the kind of experiment: Antiviral activity against HIV2 ROD infected in human CEM cells assessed as inhibition of virus-induced cytopathicity after 4 days. The note with it: Human immunodeficiency virus 2, ISOLATE ROD, CCRF-CEM, 96 h. It is filed as functional, organism-based. In outline: (§1)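 Human CEM cells (~3 × 10^5 cells/mL) infected with 100 CCID50 per mL of HIV-1(IIIB) or HIV-2(ROD), then seeded into wells holding compound dilutions. Incubated 4 days at 37°C. Giant cell formation was scored microscopically.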

Series [4] concerns Human immunodeficiency virus 1. As to the kind of experiment: Antiviral activity against HIV1 3B/Lai infected in human CEM cells assessed as inhibition of virus-induced cytopathicity after 4 days. The note with it: Human immunodeficiency virus 1, 3B/Lai, CCRF-CEM, 96 h. It is filed as functional, organism-based. In outline: as §1
A general note: Protection from cytopathic effect is a common read-out in antiviral testing.

For series [5], the system named is CCRF-CEM. In words: Cytotoxicity against human CEM cells assessed as decrease in cell viability. In kind it is cell-based.
Series [6] can be described thus: Cytotoxicity against HEL cells assessed as concentration required to cause alteration in cell alteration by microscopically. In kind it is cell-based. The note with it: human.
In series [7] the test system is Human alphaherpesvirus 2. As to the kind of experiment: Antiviral activity against HSV2 G infected in HEL cells assessed as inhibition of virus-induced cytopathicity. It is filed as functional, organism-based. The settings on record: Human alphaherpesvirus 2, strain G. In outline: (§2)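 Confluent human embryonic lung fibroblast monolayers inoculated with 100 CCID50 virus. After 1–2 h adsorption, residual virus was removed and cultures were incubated with varying compound concentrations. Cytopathicity was scored once untreated infected controls reached full cytopathicity.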

Series [8] has as its system Human immunodeficiency virus 1. As to the kind of experiment: Antiviral activity against HIV1 3B/Lai infected in human MT4 cells assessed as suppression of p24 production after 3 days. In kind it is functional, organism-based. The settings on record: Human immunodeficiency virus 1, 3B/Lai, MT4, 72 h. The method in brief:
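MT-4 cells (1 × 10^4 cells/mL) in fresh medium infected with X4LAI.04 stock, 10 μL (0.7 ng p24) per mL of cell suspension. Mixed with medium carrying compound dilutions and kept at 37°C. After 3 days, p24 was measured in culture supernatants.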

For series [9], the system named is Human alphaherpesvirus 1. As to the kind of experiment: Antiviral activity against acyclovir […]-resistant thymidine kinase-deficient HSV1 KOS infected in HEL cells assessed as inhibition of virus-induced cytopathicity. It is filed as functional, organism-based. The note with it: Human alphaherpesvirus 1, KOS. In outline: as §2
Series [10] relates to Human alphaherpesvirus 1. As to the kind of experiment: Antiviral activity against HSV1 KOS infected in HEL cells assessed as inhibition of virus-induced cytopathicity. The settings on record: Human alphaherpesvirus 1, KOS. It is filed as functional, organism-based. In outline: as §2
Series [11] has as its system HEL. As to the kind of experiment: Cytotoxicity against HEL cells assessed as inhibition of cell proliferation. In kind it is cell-based. The note with it: Homo sapiens.

Each structure is given as a SMILES string. Some results are limits rather than exact numbers.

For `C[C@H](NP(=O)(OCCOCn1cnc2c(=O)[nH]c(N)nc21)Oc1ccccc1)C(=O)OCc1ccccc1` (some centres undefined), the figures for the IC50 in [1], in series [5] and in [11] were 33.8 µM, 42 µM and 91 µM, respectively. For the same compound, the 50% cytotoxic concentration (CC50) (as a rule, the concentration giving 50% cytotoxicity) in series [2] was more than 150 µM. Further, the EC50 (usually the midpoint of the concentration-response curve) in series [3] came to 11 µM; in series [4], 16 µM; in series [7], 4 µM; in series [8], 5.7 µM; in series [9] it was 15 µM; in series [10], 8 µM. The MCC in series [6] is more than 50 µM.

With `C[C@H](NP(=O)(OCCOCn1cnc2c(=O)[nH]c(N)nc21)Oc1cccc2ccccc12)C(=O)OC(C)(C)C` (some centres undefined), the half-maximal inhibitory concentration (IC50) – broadly, the concentration that gives 50% inhibition – in series [1] is more than 150 µM; in series [5], more than 100 µM; in series [11], more than 100 µM. Besides, the CC50 in [2] is more than 150 µM. The EC50 is more than 100 µM in series [3]; more than 100 µM in series [4]; 50 µM in series [7]; more than 150 µM in [8]; more than 100 µM in [9]; more than 100 µM in [10]. Further, the MCC in [6] is more than 50 µM.

With `CCOC(=O)[C@H](C)NP(=O)(OCCOCn1cnc2c(=O)[nH]c(N)nc21)Oc1cccc2ccccc12` (some centres undefined), the figures for the 50% inhibitory concentration (IC50) in [1], in series [5] and in [11] were 12 µM, 32 µM and more than 100 µM, respectively. For the same compound, the CC50 in series [2] is more than 150 µM. The EC50 is 42 µM in series [3]; 12 µM in [4]; 9.5 µM in series [7]; 1.7 µM in [8]; 32 µM in series [9]; 32 µM in series [10]. In addition, the MCC in series [6] is more than 150 µM.

As for `CC(C)OC(=O)[C@H](C)NP(=O)(OCCOCn1cnc2c(=O)[nH]c(N)nc21)Oc1cccc2ccccc12` (some centres undefined), the 50% inhibitory concentration (IC50) in [1] is 72.5 µM; in [5] it was 36 µM; in series [11] it was more than 100 µM. Besides, the CC50 in series [2] was more than 150 µM. The EC50 in [3] was 12 µM; in series [4], 6.2 µM; in series [7] it was 10 µM; in series [8], 5.4 µM; in series [9] it was not below 45 µM; in series [10] it was 15 µM. In series [6], the MCC was more than 50 µM.
